High-throughput results (PubChem BioAssay)
DAT uptake mod: modulates human dopamine transporter uptake under cocaine; LLC-PK1 hDAT cells, [14C]-dopamine uptake with cocaine IC80; actives deviate in either direction; B-score at 10 µM; 110,000 compounds, 1.3% hits; AID 449768;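 active means Z score or B-score, a plate-position-corrected score, falls beyond the plate's 99.7% confidence bounds, in either direction; inactive means both scores lie inside the 99.7% bounds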
Jurkat tox 60K: reduces viability or proliferation of Jurkat cells; Jurkat E6.1 viability, ATP luminescence, 48 h; inhibition, % at 4 µM; 56,000 compounds, 1.2% hits; AID 463;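 active means inhibition above the mean inhibition of all tested compounds plus 3 SD, cut at about 28% in these data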
HEK293 NFkB inh: lowers PMA/ionomycin-induced NF-kB signal in HEK293 cells; inhibition, % at 3 µM; 62,000 compounds, 0.21% hits; HEK-293 NF-kB luciferase reporter, luminescence;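 active means inhibition above the mean of all tested compounds plus 3 SD, cut at about 40% in these data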
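Timing: 1 h pretreatment, 16 h stimulation, 37 °C; system: HEK-293 cells with stable firefly luciferase reporter driven by four HIV NF-kB elements; doses: 3 µM once, 0.30% DMSO; measured by: luciferase luminescence; control set: DMSO and 10 µM reference inhibitor; repeats: single test; reagent: PMA plus ionomycin mix as NF-kB-activating stimulus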
D1 allo mod: allosteric modulators of human D1 dopamine receptor. B-score at 10 µM. AID 641. 58,000 compounds, 5.9% hits. P21728. HEK293 D1, CRE-luciferase, dopamine EC30 potentiation; actives deviate in either direction;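 active means luminescence count or its row- and column-corrected plate score outside the 99.7% band of the plate's sample wells, on either side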
M1 agonist: agonists of M1 muscarinic receptor | CHO-M1 cells, Fluo-4 calcium fluorescence, agonist mode; hits give high values | B-score at 10 µM | 64,000 compounds, 3% hits | AID 626;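 active means fluorescence rise, raw or as B-score row- and column-corrected plate score, outside the 99.7% band of its plate's samples, either direction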
M1 antagonist: M1 muscarinic receptor (rat) antagonism; CHO-M1 cells, Fluo-4 calcium, ACh EC80 antagonist mode; hits give low values; B-score at 10 µM; 64,000 compounds, 3.4% hits;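 active means calcium fluorescence response, raw or row-and-column corrected B-score, differing from the plate sample mean either way at a set confidence level, mostly lower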
Target sequence (P08482 whole entry, looked up): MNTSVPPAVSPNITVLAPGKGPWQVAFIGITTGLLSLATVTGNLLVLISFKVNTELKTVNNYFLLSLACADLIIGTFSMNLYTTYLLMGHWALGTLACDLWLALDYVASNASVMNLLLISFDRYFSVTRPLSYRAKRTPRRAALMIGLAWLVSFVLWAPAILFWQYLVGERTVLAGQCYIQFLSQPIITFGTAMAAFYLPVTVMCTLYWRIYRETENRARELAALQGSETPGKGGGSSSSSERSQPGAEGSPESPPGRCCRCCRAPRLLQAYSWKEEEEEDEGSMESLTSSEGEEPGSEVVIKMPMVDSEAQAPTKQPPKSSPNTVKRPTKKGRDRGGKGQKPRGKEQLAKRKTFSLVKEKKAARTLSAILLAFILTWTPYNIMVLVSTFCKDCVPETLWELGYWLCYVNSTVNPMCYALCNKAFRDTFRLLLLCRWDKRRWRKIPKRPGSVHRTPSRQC
M1 agonist conf: rat M1 muscarinic agonism, confirmation; shares compounds with M1 agonist; CHO-M1 cells, Fluo-4 calcium fluorescence, agonist mode; actives lie on both sides; fluorescence change (max-min) at 10 µM; 1,700 compounds, 19% hits;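 active means fluorescence change differs from the solvent-only DMSO control mean at a set confidence level in both duplicate runs; inconclusive means differs from solvent-only control mean in just one of two runs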;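 further: an EC20 dose of acetylcholine follows compound addition during the same imaging run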
M4 ag counter: rat M4 muscarinic agonism, M1 counter-screen | shares compounds with M1 agonist | fluorescence change (max-min) at 10 µM | CHO M4/Gqi5 cells, Fluo-4 calcium fluorescence, agonist mode; actives lie on both sides | 1,700 compounds, 9% hits | AID 1741;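 active means fluorescence change differing from the plate's solvent-only control wells at 99.7% confidence in both duplicates, whether higher or lower; inconclusive means differs from solvent controls in only one of two duplicates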
Each line names hits and unclear results; the compound was inactive in the other large screens (follow-up assays come after a bar, where shown). Most compounds without a hit are left out; they make up all but 7.6% or so of the library.

CC(=Nc1cccc(O)c1)c1sc2ccccc2c1O	D1 allo mod -4.3, M1 agonist 5.4 (no result: Jurkat tox 60K, HEK293 NFkB inh) | M1 agonist conf inactive | M4 ag counter inactive
Cc1ccc(CNC(=O)c2cc3c(=O)n4ccccc4nc3n(CC3CCCO3)c2=N)cc1 (stereo not drawn)	M1 agonist 5.2 (no result: Jurkat tox 60K, HEK293 NFkB inh, D1 allo mod) | M1 agonist conf inactive | M4 ag counter inactive
CNC(=O)c1ccc(-c2sc3nc(N4CCOCC4)c4c(c3c2N)CCCC4)o1	M1 agonist 5.8 | M1 agonist conf inactive | M4 ag counter -69
CC(=O)c1ccc(N2C(=O)C3C(C2=O)C(C(=O)c2ccc(Cl)cc2)N2CCCC32)cc1 (stereo not drawn)	M1 agonist 29 | M1 agonist conf 334 | M4 ag counter 470
C=CCN1C(=O)C(Cc2ccc(OC)cc2)S/C1=N/N=C/c1ccco1 (stereo not drawn)	none (no result: Jurkat tox 60K, HEK293 NFkB inh, D1 allo mod, M1 agonist, M1 antagonist)
COc1ccc(S(=O)(=O)N2CCCN(CC(=O)C(C)(C)C)CC2)cc1	none
C=CCn1c(NCCc2ccccc2)nc2c1c(=O)n(C)c(=O)n2C	M1 agonist 6.5 | M1 agonist conf inactive | M4 ag counter inactive
O=C1COc2ccc(C(=O)CSc3nnc(Cc4cccs4)n3-c3ccccc3)cc2N1	M1 agonist 5.19 (no result: Jurkat tox 60K) | M1 agonist conf inactive | M4 ag counter inactive
O=C(Nc1ccc2c(c1)OCO2)C1Cc2ccccc2CN1S(=O)(=O)c1cccs1 (stereo not drawn)	M1 agonist 5.54 (no result: D1 allo mod) | M1 agonist conf inactive | M4 ag counter inactive
COc1ccc(-c2nnc3ccc(SCC(N)=O)nn23)cc1OC	none
COCCn1c(=N)c(C(=O)NCc2ccco2)cc2c(=O)n3ccccc3nc21	M1 agonist 3.6 | M1 agonist conf 66 | M4 ag counter inactive
CC(C)Nc1nc(NC(C)C)nc(N(C)N)n1	none (no result: Jurkat tox 60K, HEK293 NFkB inh, D1 allo mod, M1 agonist, M1 antagonist)
CCOc1ccc2noc3c2c1C(=O)c1ccccc1-3	M1 agonist 397, M1 antagonist -9.63 | M1 agonist conf 3216 | M4 ag counter 2874
CC(C)C(O)(C#CCN1CCCCC1)c1ccccc1 (stereo not drawn)	none (no result: Jurkat tox 60K, HEK293 NFkB inh, D1 allo mod, M1 agonist, M1 antagonist)
N#Cc1c(NC(=O)c2nc3ncccn3n2)sc2c1CCCCC2	D1 allo mod -4.3, M1 agonist -1.8 | M1 agonist conf inconclusive | M4 ag counter inactive
O=C(COC(=O)C(Cc1ccccc1)NC(=O)c1ccco1)NC1CC1 (stereo not drawn)	none (no result: Jurkat tox 60K, HEK293 NFkB inh, D1 allo mod, M1 agonist, M1 antagonist)
Cc1cccn2c(=O)c3cc(C#N)c(=NC(=O)c4ccncc4)n(CCCOC(C)C)c3nc12	DAT uptake mod 2.4, M1 agonist 83 | M1 agonist conf 587 | M4 ag counter 511
O=C(NCC1CCCO1)C1CCCN(S(=O)(=O)c2cccc3nsnc23)C1 (stereo not drawn)	none
O=C(CCCn1c(=O)c2sccc2n(CC(=O)OCc2ccccc2)c1=O)NCc1ccco1	M1 agonist 4.7 | M1 agonist conf -28 | M4 ag counter -72
CCC(C)(C)NC(=O)C(c1cccc(OC)c1)N(C(=O)c1ccn[nH]1)c1cccc(OC)c1 (stereo not drawn)	M1 agonist 12 | M1 agonist conf -23.9 | M4 ag counter -68.2
C[C@H](NC(=O)OC(C)(C)C)c1nnc(SCC(=O)c2ccc(Cl)cc2)o1	M1 agonist 5.5 | M1 agonist conf inactive | M4 ag counter inactive
CCN1C(=O)/C(=C2/SC(C)=C(C)N2CC)SC1=S	M1 agonist 3.19 | M1 agonist conf inactive | M4 ag counter inactive
CCOc1ccc(S(=O)(=O)n2ccc(C)n2)c2ccccc12	M1 agonist 13 | M1 agonist conf inactive | M4 ag counter inactive
CCC(SC1=Nc2ccccc2C2=NC(CC(C)C)C(=O)N12)C(=O)Nc1ccc2c(c1)OCO2 (stereo not drawn)	none (no result: D1 allo mod, M1 agonist, M1 antagonist)
COc1ccc2c(c1)C1=NN(/C(C)=C\C(C)=O)C(c3ccccc3)C1CC2 (stereo not drawn)	none (no result: Jurkat tox 60K, HEK293 NFkB inh, D1 allo mod, M1 agonist, M1 antagonist)
COC(=O)c1[nH]c2cccc(OC)c2c1NC(=O)CCN1CCC(C(N)=O)CC1	none (no result: D1 allo mod)
O=C(CS(=O)(=O)c1c[nH]c2ccccc12)Nc1ccc2c(c1)OCCO2	M1 agonist 3.2 (no result: Jurkat tox 60K) | M1 agonist conf inactive | M4 ag counter inactive
O=C(O)C[C@H]1c2cc(C(F)(F)F)ccc2S(=O)(=O)N1C1CCN(Cc2ccccc2)CC1	none (no result: Jurkat tox 60K, HEK293 NFkB inh, D1 allo mod, M1 agonist, M1 antagonist)
Cc1ccc(-c2noc(CCC(=O)Nc3cccc(C#N)c3)n2)cc1	M1 agonist 3.53 | M1 agonist conf inactive | M4 ag counter inactive
CC1CCN(S(=O)(=O)c2ccc(Cl)cc2)CC1	none
CCNc1ccc2noc3c2c1C(=O)c1ccccc1-3	none (no result: Jurkat tox 60K, HEK293 NFkB inh, D1 allo mod, M1 agonist, M1 antagonist)
CCN=C1SC(CC(=O)Nc2ccccc2)C(=O)N1CC (stereo not drawn)	M1 agonist 10.9, M1 antagonist -3.76 | M1 agonist conf inconclusive | M4 ag counter inactive
COc1ccc(N2C(=O)CC(NCc3ccc(F)cc3)C2=O)cc1 (stereo not drawn)	none (no result: Jurkat tox 60K, HEK293 NFkB inh, D1 allo mod, M1 agonist, M1 antagonist)
CC1CCCCN1C(=O)CSc1nnc(Cc2ccccc2)n1C (stereo not drawn)	none (no result: Jurkat tox 60K, HEK293 NFkB inh, D1 allo mod, M1 agonist, M1 antagonist)
CCOC(=O)c1cnc(SCC(=O)Nc2sc(C)c(C)c2C#N)nc1N	none
CC1CCCCN1C(=O)CSCC(=O)Nc1nc(-c2cccs2)cs1 (stereo not drawn)	M1 agonist 7.96 (no result: D1 allo mod) | M1 agonist conf inactive | M4 ag counter inactive
COc1cccc(C2=CC(c3ccccc3)n3ncnc3N2)c1 (stereo not drawn)	M1 agonist 33 (no result: Jurkat tox 60K, HEK293 NFkB inh, D1 allo mod) | M1 agonist conf 159 | M4 ag counter 148
CCOC(=O)CSc1nnc(-c2ccco2)n1-c1ccccc1	none
CNC(=O)c1ccc(-c2sc3nc(N4CCOCC4)c4c(c3c2N)CC(C)(C)OC4)o1	none (no result: Jurkat tox 60K, HEK293 NFkB inh, D1 allo mod, M1 agonist, M1 antagonist)
CCOC(=O)c1cc2c(=O)n3cccc(C)c3nc2n(CCCOC)c1=NC(=O)c1cccnc1	M1 agonist 2.4 (no result: Jurkat tox 60K, D1 allo mod) | M1 agonist conf inactive | M4 ag counter inactive
O=C(c1cc2c(ccc3ccccc32)oc1=O)N1CCN(CCO)CC1	none
O=C(CSc1nnc(Cn2nnc3ccccc32)o1)N(Cc1ccc(F)cc1)c1ccccc1	Jurkat tox 60K 97.8, M1 agonist 6.18 (no result: D1 allo mod) | M1 agonist conf -33.9 | M4 ag counter inactive
CCOc1ccc2nc(N3CCCC(C(=O)NCCCN4CCOCC4)C3)sc2c1 (stereo not drawn)	M1 agonist 2.08 (no result: D1 allo mod) | M1 agonist conf inactive | M4 ag counter inactive
CCOC(=O)c1nnn(-c2nonc2N)c1CSc1ccccn1	none
COc1ccc(OC)c(C(=O)CN2CCN(S(=O)(=O)c3ccc(Br)cc3)CC2)c1	M1 agonist 27.7 (no result: D1 allo mod) | M1 agonist conf inactive | M4 ag counter inactive
CC1CCCN(C(=O)CSCC(=O)Nc2nc(-c3cccs3)cs2)C1 (stereo not drawn)	M1 agonist 6.82 | M1 agonist conf inactive | M4 ag counter inactive
CC(Oc1ccc(Cl)cc1Cl)C(=O)Nc1ccc2oc(-c3ccncc3)nc2c1 (stereo not drawn)	none
